Test results taken from ChEMBL document CHEMBL1151962, “Identification of N,1,4,4-tetramethyl-8-{[4-(4-methylpiperazin-1-yl)phenyl]amino}-4,5-dihydro-1H-pyrazolo[4,3-h]quinazoline-3-carboxamide (PHA-848125), a potent, orally available cyclin dependent kinase inhibitor” (J Med Chem, 2009).
pIC50: −log10 of the molar value. Values after ≈ are worked out from the molar mass of the structure shown. Active and inactive are the calls of the source. No cut-off for these calls is given here.

How the values were obtained:
Cytochrome P450 3A4 = Cytochrome P450 3A4 (Homo sapiens, UniProt P08684); experiment: Inhibition of human CYP3A4 assessed as compound remaining by LC/MS/MS analysis; format: ADME; set-up: concentration or dose not given beside the values
Homo sapiens = organism: Homo sapiens; experiment: Protein binding in human plasma; details: read-out: PPB (converted)
[1] = Solubility in 5% dextrose; format: physicochemical
[2] = target: T1, Cyclin-dependent kinase 2 (Homo sapiens, UniProt P24941); experiment: Inhibition of CDK2/Cyclin A
Aurora kinase A = target: T2, Aurora kinase A (Homo sapiens, UniProt O14965); experiment: Inhibition of Aurora A
T2 sequence (O14965 whole entry): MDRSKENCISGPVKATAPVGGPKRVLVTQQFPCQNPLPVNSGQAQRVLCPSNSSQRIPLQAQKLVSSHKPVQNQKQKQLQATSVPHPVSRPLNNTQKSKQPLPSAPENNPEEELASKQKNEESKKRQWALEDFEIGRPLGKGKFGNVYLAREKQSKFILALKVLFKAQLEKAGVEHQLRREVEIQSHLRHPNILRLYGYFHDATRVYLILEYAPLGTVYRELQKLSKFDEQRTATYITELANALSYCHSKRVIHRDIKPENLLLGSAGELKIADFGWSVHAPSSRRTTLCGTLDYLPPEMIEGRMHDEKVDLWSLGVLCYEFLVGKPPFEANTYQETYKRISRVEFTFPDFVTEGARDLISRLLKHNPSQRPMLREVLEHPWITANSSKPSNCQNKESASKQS

A2780 = experiment: Antiproliferative activity against human A2780 cells after 72 hrs by cell Titer_Glo assay; format: functional, cell-based; details: A2780, 72 h
Summary of the method: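 A2780 cells were seeded at 10000–30000 cells/cm² in medium with 10% FCS. After 24 h they were treated with serial dilutions of compound, in two replicates. Cell amount was read by Cell Titer Glo 72 h after treatment. IC50 came from sigmoidal fitting.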

[3] = Solubility at pH 7; format: physicochemical; details: buffer
[4] = Half life in fasted nu/nu mouse at 10 mg/kg, po by LC/MS/MS analysis; format: ADME, organism-based; set-up: dose 10 mg/kg, route oral; details: in vivo
Summary of the method: (§1)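 Overnight-fasted male Nu/Nu mice received a single 10 mg/kg dose iv or orally, in 5% dextrose vehicle, given as the hydrochloride salt. Three mice per route. Saphenous vein blood was drawn predose and at 0.083 (iv) or 0.25 (po), 0.5, 1, 6 and 24 h. Samples were spun at 10000g for 3 min at 4 °C, and plasma was stored at -80 °C until analysis.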

[5] = Half life in fasted nu/nu mouse at 10 mg/kg, iv by LC/MS/MS analysis; format: ADME, organism-based; set-up: dose 10 mg/kg, route intravenous; details: in vivo; summary of the method: as §1
[6] = AUC in fasted nu/nu mouse at 10 mg/kg, po LC/MS/MS analysis; format: ADME, organism-based; set-up: dose 10 mg/kg, route oral; details: plasma; summary of the method: as §1
[7] = Volume of distribution at steady state in fasted nu/nu mouse at 10 mg/kg, iv by LC/MS/MS analysis; format: ADME, organism-based; set-up: dose 10 mg/kg, route intravenous; details: in vivo, read-out: Vdss; summary of the method: as §1
[8] = Cmax in fasted nu/nu mouse at 10 mg/kg, po by LC/MS/MS analysis; format: ADME, organism-based; set-up: dose 10 mg/kg, route oral; details: in vivo; summary of the method: as §1
[9] = Clearance in fasted nu/nu mouse at 10 mg/kg, iv by LC/MS/MS analysis; format: ADME, organism-based; set-up: dose 10 mg/kg, route intravenous; details: in vivo; summary of the method: as §1
[10] = Oral bioavailability in fasted nu/nu mouse at 10 mg/kg by LC/MS/MS analysis; format: ADME, organism-based; details: in vivo; summary of the method: as §1
[11] = target: T1, Cyclin-dependent kinase 2; experiment: Inhibition of CDK2 in human A2780 cells assessed as reduction of hyperphosphorylated form of retinoblastoma protein at 1 uM relative to control; format: cell-based
Summary of the method: (§2)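 A2780 human ovarian carcinoma cells (ECACC) were seeded at 25 000 cells/cm2 in RPMI 1640 pH 7.4 with 10% FBS and 2 mM L-glutamine, at 37 °C in 5% CO2. They were exposed 24 h later to 1 or 3 µM. Floating and adherent cells were harvested with trypsin/EDTA. Extracts were immunoblotted for hyper- and hypophosphorylated pRb and compared with untreated cells.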

[12] = target: T1, Cyclin-dependent kinase 2; experiment: Inhibition of CDK2 in human A2780 cells assessed as accumulation of hypophosphorylated form of retinoblastoma protein at 3 uM relative to control; format: cell-based; summary of the method: as §2
[13] = target: T1, Cyclin-dependent kinase 2; experiment: Inhibition of CDK2 in human A2780 cells assessed as accumulation of hypophosphorylated form of retinoblastoma protein at 1 uM relative to control; format: cell-based; summary of the method: as §2
[14] = target: T1, Cyclin-dependent kinase 2; experiment: Inhibition of CDK2 in human A2780 cells assessed as reduction of hyperphosphorylated form of retinoblastoma protein at 3 uM relative to control; format: cell-based; summary of the method: as §2

Chain of Cytochrome P450 3A4 (P08684 whole entry): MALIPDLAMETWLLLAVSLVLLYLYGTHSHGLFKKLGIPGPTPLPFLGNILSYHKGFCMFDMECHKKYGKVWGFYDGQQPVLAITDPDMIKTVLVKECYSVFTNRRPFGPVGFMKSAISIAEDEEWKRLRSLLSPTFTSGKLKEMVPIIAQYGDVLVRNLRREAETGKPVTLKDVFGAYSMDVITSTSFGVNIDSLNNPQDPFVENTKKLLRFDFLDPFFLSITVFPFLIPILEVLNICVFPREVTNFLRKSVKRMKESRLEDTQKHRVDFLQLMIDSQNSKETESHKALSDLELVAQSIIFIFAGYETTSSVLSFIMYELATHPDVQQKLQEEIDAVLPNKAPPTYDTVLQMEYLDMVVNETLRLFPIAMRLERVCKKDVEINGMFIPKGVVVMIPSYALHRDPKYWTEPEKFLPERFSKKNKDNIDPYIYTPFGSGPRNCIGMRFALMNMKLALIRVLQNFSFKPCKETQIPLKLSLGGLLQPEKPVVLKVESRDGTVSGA

| pIC50 [2] | pIC50 (Aurora kinase A) | pIC50 (A2780) | solubility [3] [µM] | Compound | also measured |
| --- | --- | --- | --- | --- | --- |
| 7.35 | 6.76 | 6.72 | 211 (≈ 91.3 µg/mL) | CNC(=O)c1nn(C)c2c1CCc1cnc(Nc3ccc(N4CCN(C)CC4)cc3)nc1-2 | – |
| – | – | – | 3 (≈ 0.961 µg/mL) | Cn1nc(C(N)=O)c2c1-c1nc(Nc3ccccc3)ncc1CC2 | – |
| 8.70 | 7.28 | 7.52 | 156 (≈ 65.3 µg/mL) | CN1CCN(c2ccc(Nc3ncc4c(n3)-c3c(c(C(N)=O)nn3C)CC4)cc2)CC1 | – |
| 7.08 | 5.53 | 6.30 | 193 (≈ 81 µg/mL) | CNC(=O)c1nn(C)c2c1C(C)(C)Cc1cnc(Nc3cccc(CN(C)C)c3)nc1-2 | – |
| – | – | – | 1 (≈ 0.388 µg/mL) | Cn1nc(C(=O)NC2CCCC2)c2c1-c1nc(Nc3ccccc3)ncc1CC2 | – |
| 7.62 | < 5.00 | 6.77 | < 1 | Cn1nc(C(N)=O)c2c1-c1nc(Nc3ccccc3)ncc1CC2(C)C | – |
| 5.98 | 6.43 | 6.24 | 1 (≈ 0.41 µg/mL) | Cn1nc(C(=O)NCc2ccccc2)c2c1-c1nc(Nc3ccccc3)ncc1CC2 | – |

More lines, now with the values behind:

| Compound | pIC50 [2] | pIC50 (Aurora kinase A) | pIC50 (A2780) | solubility [3] [µM] | also measured |
| --- | --- | --- | --- | --- | --- |
| CN1CCN(c2ccc(Nc3ncc4c(n3)-c3c(c(C(N)=O)nn3C)C(C)(C)C4)cc2)CC1.Cl | – | – | – | – | Activity (Cytochrome P450 3A4): 82%; fraction unbound (Homo sapiens): 0.01; solubility [1]: 3400 µg/mL |
| CNC(=O)c1nn(C)c2c1C(C)(C)Cc1cnc(Nc3ccc(CN(C)C)cc3)nc1-2.Cl | – | – | – | – | half-life [4]: 3.4 h; Activity (Cytochrome P450 3A4): 77%; half-life [5]: 1.4 h; fraction unbound (Homo sapiens): 0.05; solubility [1]: 10000 µg/mL; AUC [6]: 1.97 µM·h; Vd [7]: 4.04 L/kg; Cmax [8]: 570 nM; clearance [9]: 53.3 mL/min/kg; bioavailability [10]: 28% |
| CNC(=O)c1nn(C)c2c1C(C)(C)Cc1cnc(Nc3cccc(CN4CCN(C)CC4)c3)nc1-2 | 7.23 | 5.93 | 6.24 | 162 (≈ 76.9 µg/mL) | – |
| CNC(=O)c1nn(C)c2c1CCc1cnc(Nc3ccccc3)nc1-2 | – | – | – | 1 (≈ 0.334 µg/mL) | – |
| CNC(=O)c1nn(C)c2c1C(C)(C)Cc1cnc(Nc3ccc(CN4CCN(C)CC4)cc3)nc1-2.Cl | – | – | – | – | half-life [4]: 4.2 h; Activity (Cytochrome P450 3A4): 50%; half-life [5]: 1.8 h; fraction unbound (Homo sapiens): 0.01; solubility [1]: 10000 µg/mL; AUC [6]: 3.37 µM·h; Vd [7]: 3.23 L/kg; Cmax [8]: 770 nM; clearance [9]: 31.6 mL/min/kg; bioavailability [10]: 42% |
| CN1CCN(c2ccc(Nc3ncc4c(n3)-c3c(c(C(N)=O)nn3C)C(C)(C)C4)cc2)CC1 | 7.77 | 6.24 | 7.30 | 98 (≈ 43.8 µg/mL) | – |
| CNC(=O)c1nn(C)c2c1C(C)(C)Cc1cnc(Nc3cccc(OC4CCN(C)CC4)c3)nc1-2 | 7.33 | 5.80 | 6.41 | 160 (≈ 76.1 µg/mL) | – |
| CNC(=O)c1nn(C)c2c1C(C)(C)Cc1cnc(Nc3ccc(N(C)C)cc3)nc1-2 | 7.23 | 6.07 | 6.30 | 56 (≈ 22.7 µg/mL) | – |
| CNC(=O)c1nn(C)c2c1C(C)(C)Cc1cnc(Nc3ccc(N4CCN(C)CC4)cc3)nc1-2 | – | – | – | – | Activity [11]: Active; Activity [12]: Active; Activity [13]: Active; Activity [14]: Active |
